For test [1], the target named is T1, Mineralocorticoid receptor (Rattus norvegicus) (UniProt P22199).
T1 sequence (whole entry): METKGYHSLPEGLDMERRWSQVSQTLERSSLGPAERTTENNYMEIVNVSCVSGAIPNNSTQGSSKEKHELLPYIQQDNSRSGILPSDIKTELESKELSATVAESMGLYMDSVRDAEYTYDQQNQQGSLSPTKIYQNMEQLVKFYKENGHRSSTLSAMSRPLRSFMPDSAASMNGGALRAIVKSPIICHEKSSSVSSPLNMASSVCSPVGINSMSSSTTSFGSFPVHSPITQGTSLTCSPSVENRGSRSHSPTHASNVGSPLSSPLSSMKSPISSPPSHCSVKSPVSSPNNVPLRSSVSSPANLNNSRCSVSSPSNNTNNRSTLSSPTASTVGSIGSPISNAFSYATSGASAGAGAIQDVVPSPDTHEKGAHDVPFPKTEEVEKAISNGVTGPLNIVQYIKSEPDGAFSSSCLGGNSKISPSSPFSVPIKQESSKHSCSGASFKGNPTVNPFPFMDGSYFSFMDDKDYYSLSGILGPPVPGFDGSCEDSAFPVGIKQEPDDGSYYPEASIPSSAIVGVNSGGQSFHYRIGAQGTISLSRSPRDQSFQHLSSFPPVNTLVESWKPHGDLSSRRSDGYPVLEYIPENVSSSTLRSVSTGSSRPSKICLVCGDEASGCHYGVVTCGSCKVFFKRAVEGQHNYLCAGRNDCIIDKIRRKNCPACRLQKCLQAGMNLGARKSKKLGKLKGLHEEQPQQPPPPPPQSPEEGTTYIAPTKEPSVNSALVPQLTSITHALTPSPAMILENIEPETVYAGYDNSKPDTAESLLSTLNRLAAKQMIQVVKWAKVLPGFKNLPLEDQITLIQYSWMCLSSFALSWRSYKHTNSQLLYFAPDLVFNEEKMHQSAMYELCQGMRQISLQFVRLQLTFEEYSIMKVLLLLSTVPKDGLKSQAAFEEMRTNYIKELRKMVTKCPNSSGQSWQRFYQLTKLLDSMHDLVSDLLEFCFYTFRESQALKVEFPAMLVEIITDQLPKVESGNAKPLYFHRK
Kind of test: Aldosterone (5 ug/kg) antagonist and agonist activity for urinary Na/k at 0 ug/kg. Type of test: functional. As to conditions: Urine. Summed up:
(§1)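 Male Slc:Wistar rats, 7 weeks old, bilaterally adrenalectomized 2 days before assay, kept on 0.45% NaCl. Sugar cubes replaced diet the next evening, with 6 mL 0.45% NaCl/100 g given ip that evening and again on assay morning. Aldosterone (5 μg/kg in sesame oil) or none given sc, test compound sc right after. Urinary Na and K measured by atomic absorption; Na/K reported as mean ± SE.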

Test [2] concerns the target T1, Mineralocorticoid receptor (Rattus norvegicus). Kind of test: Relative binding affinity against mineralocorticoid receptor of rat kidney at 25 degree Centigrade. In outline: (§2)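 Kidney cytosol from male Sprague-Dawley rats (4-8 weeks), adrenalectomized 1-2 days before, prepared in pH 7.5 phosphate buffer with DTT, sucrose and 10 mM molybdate, spun at 200000g. Incubated with competitor (0.4 nM-40 μM) and about 1 nM 3H-aldosterone for 42-48 h at 0 °C or 100-120 min at 25/26 °C. Dextran-coated charcoal separation. RBA = ratio of 50%-inhibition concentrations versus aldosterone standard (=100).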

The target is the same in test [3]. Kind of test: Aldosterone (5 ug/kg) antagonist and agonist activity for urinary Na/k at 2500 ug/kg. Type of test: functional. As to conditions: Urine. In outline: as §1
For test [4] the target is unchanged. Kind of test: Aldosterone (0 ug/kg) antagonist and agonist activity for urinary Na/k at 2500 ug/kg. As to conditions: Urine. It counts as functional. In outline: as §1
For test [5] the target is unchanged. Kind of test: (§3) Aldosterone (0 ug/kg) antagonist and agonist activity for urinary Na/k at 0 ug/kg. Type of test: functional. As to conditions: Urine. Summed up: as §1
Test [6] has the same target. Kind of test: Relative binding affinity against mineralocorticoid receptor of rat kidney at 0 degree Centigrade. In outline: as §2
Test [7] has the same target. Kind of test: Relative binding affinity against mineralocorticoid receptor of rat kidney at 0 degree centigrade; value ranges from […]-[…]%.
Test [8] has the same target. Kind of test: Aldosterone (5 ug/kg) antagonist activity for urinary Na/k at 250 ug/kg. Type of test: functional. As to conditions: Urine. In outline: as §1
For test [9] the target is unchanged. Kind of test: Aldosterone (5 ug/kg) antagonist activity for urinary Na/k at 25000 ug/kg. It counts as functional. As to conditions: Urine. Summed up:
as §1

The target is the same in test [10]. Kind of test: Relative binding affinity against mineralocorticoid receptor of rat kidney at 25 degree centigrade; value ranges from […]-[…]%.
Test [11] shares this target. Kind of test: Aldosterone (5 ug/kg) antagonist activity for urinary Na/k at 2500 ug/kg. As to conditions: Urine. It counts as functional. In outline:
as §1

For test [12] the target is unchanged. Kind of test: Aldosterone (5 ug/kg) antagonist and agonist activity for urinary Na/k at 25 ug/kg. Type of test: functional. As to conditions: Urine. In outline:
as §1

The target is the same in test [13]. Kind of test: Aldosterone (0 ug/kg) antagonist and agonist activity for urinary Na/k at 25 ug/kg. It counts as functional. As to conditions: Urine. Summed up: as §1
Test [14] addresses T2, Androgen receptor (Rattus norvegicus) (UniProt P15207).
T2 sequence (whole entry): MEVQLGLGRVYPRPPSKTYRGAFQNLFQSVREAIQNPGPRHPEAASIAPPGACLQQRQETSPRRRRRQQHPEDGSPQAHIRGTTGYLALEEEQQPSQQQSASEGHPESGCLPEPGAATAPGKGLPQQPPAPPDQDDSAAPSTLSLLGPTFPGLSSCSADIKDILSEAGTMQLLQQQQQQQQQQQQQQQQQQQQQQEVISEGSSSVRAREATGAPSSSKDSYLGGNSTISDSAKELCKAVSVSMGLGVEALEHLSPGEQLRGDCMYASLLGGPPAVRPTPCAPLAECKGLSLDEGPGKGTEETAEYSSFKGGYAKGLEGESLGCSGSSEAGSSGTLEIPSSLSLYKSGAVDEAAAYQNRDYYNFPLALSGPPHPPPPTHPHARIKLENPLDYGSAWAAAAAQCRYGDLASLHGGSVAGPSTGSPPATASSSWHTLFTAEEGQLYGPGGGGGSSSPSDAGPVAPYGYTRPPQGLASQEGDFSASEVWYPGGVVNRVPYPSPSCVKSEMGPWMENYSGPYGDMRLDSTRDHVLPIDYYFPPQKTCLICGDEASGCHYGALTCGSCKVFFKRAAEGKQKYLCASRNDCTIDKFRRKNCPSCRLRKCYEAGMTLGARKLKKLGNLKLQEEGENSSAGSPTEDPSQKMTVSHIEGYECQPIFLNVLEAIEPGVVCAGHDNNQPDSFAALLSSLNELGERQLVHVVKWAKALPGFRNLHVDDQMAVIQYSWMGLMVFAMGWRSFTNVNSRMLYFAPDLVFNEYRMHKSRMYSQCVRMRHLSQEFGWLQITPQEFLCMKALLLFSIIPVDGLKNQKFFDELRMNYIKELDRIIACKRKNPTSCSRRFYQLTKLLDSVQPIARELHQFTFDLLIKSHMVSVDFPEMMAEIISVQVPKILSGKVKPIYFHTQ
Kind of test: Relative binding affinity against androgen receptor of rat prostate at 15 degree centigrade; N means negative, < 0.1. In outline: (§4)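 Ventral prostate cytosol from rats (4-5 weeks) castrated 1 day before, prepared in pH 7.5 phosphate buffer and spun 2 h at 200000g. Incubated with competitor (0.4 nM-40 μM) and 3H-DHT or 3H-methylnandrolone for 16-20 h at 0 °C or 2 h at 15 °C. Dextran-coated charcoal separation. RBA taken against DHT standard (=100); negative means RBA <0.1%.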

Test [15] concerns the target T1, Mineralocorticoid receptor (Rattus norvegicus). Kind of test: Aldosterone (5 ug/kg) antagonist and agonist activity for urinary Na/k at 2.5 ug/kg. As to conditions: Urine. Type of test: functional. Summed up: as §1
Test [16] deals with T2, Androgen receptor (Rattus norvegicus). Kind of test: Relative binding affinity against androgen receptor of rat prostate at 0 degree centigrade; N means negative, < 0.1. In outline:
as §4

The target in test [17] is T1, Mineralocorticoid receptor (Rattus norvegicus). Kind of test: Aldosterone (0 ug/kg) antagonist and agonist activity for urinary Na/k at 2.5 ug/kg. It counts as functional. As to conditions: Urine. Summed up: as §1
Test [18] has the same target. Kind of test: Aldosterone (5 ug/kg) antagonist and agonist activity for urinary Na/k at 250 ug/kg. As to conditions: Urine. It counts as functional. In outline:
as §1

For test [19] the target is unchanged. Kind of test: Aldosterone (0 ug/kg) antagonist and agonist activity for urinary Na/k at 250 ug/kg. It counts as functional. As to conditions: Urine. Summed up:
as §1

For test [20] the target is unchanged. Kind of test: Relative binding affinity against mineralocorticoid receptor of rat kidney at 0 degree centigrade; value ranges from 36-63%. In outline: as §2
Test [21] shares this target. Kind of test: Agonist activity for urinary Na/k at 25000 ug/kg. As to conditions: Urine. It counts as functional. Summed up: as §1
Test [22] has the same target. Kind of test: Aldosterone (0 ug/kg) antagonist activity for urinary Na/k at 0 ug/kg. It counts as functional. As to conditions: Urine. Summed up: as §1
For test [23] the target is unchanged. Kind of test: Agonist activity for urinary Na/k at 250 ug/kg. As to conditions: Urine. It counts as functional. In outline: as §1
For test [24] the target is unchanged. Kind of test: Relative binding affinity against mineralocorticoid receptor of rat kidney at 0 degree centigrade; value ranges from 44-58%. In outline:
as §2

Test [25] has the same target. Kind of test: Agonist activity for urinary Na/k at 2500 ug/kg. Type of test: functional. As to conditions: Urine. Summed up:
as §1

Test [26] has the same target. Kind of test: Aldosterone (5 ug/kg) antagonist activity for urinary Na/k at 0 ug/kg. It counts as functional. As to conditions: Urine. Summed up:
as §1

Test [27] has the same target. Kind of test: Aldosterone (0 ug/kg) antagonist and agonist activity for urinary Na/k at 25000 ug/kg. As to conditions: Urine. It counts as functional. Summed up:
as §1

For test [28] the target is unchanged. The test is described as §3. Type of test: functional. As to conditions: Urine. Summed up: as §1
The source holds these as a separate data set.

The target is the same in test [29]. Kind of test: Aldosterone (5 ug/kg) antagonist and agonist activity for urinary Na/k at 25000 ug/kg. As to conditions: Urine. It counts as functional. In outline: as §1

“And” between values parts separate entries of the source, which are not always exact repeats. Equal entries are not always repeated. The source made the active and inactive calls. No cut-off for these calls is given here.

Regarding `CC(=O)S[C@@H]1CC2=CC(=O)CCC2(C)C2C3CC4(CO3)C(CC[C@@]43CCC(=O)O3)C21` (stereo not given in full), the Activity in test [1] stood at 1.1; in test [3], 1.6; in [4], 6.4; in test [5] it was 7.7. Moreover, the RBA in test [2] was found to be 0.4%; in [6] it was 0.1%.

In the case of `CC(=O)S[C@@H]1CC2=CC(=O)CC[C@]2(C)[C@H]2CC[C@@]3(C)[C@@H](CC[C@@]34CCC(=O)O4)[C@H]12`, the figures for the RBA in [7] and in [10] were 2.3% and 11%, respectively. Besides, the Activity in [8] was found to be 0.93; in test [9], 2.83; in test [11], 1.47.

For `CC12CCC(=O)C=C1CCC1C3CCC(C(=O)CO)C34COC(C4)[C@@]12F` (stereo not given in full), the Activity in test [1] came to 1; in test [12], 0.1; in test [13], 0.3; in test [15], 0.7; in [5], 4.8; in test [17] it was 2.8. The RBA in test [2] came to 270%; in test [6] it was 320%. The RBA result in test [14] and in [16] was “inactive” throughout.

Regarding `C[C@]12CCC(=O)C=C1CC[C@@H]1[C@@H]2[C@@H](O)C[C@]2(C=O)[C@@H](C(=O)CO)CC[C@@H]12`, the RBA in test [2] and in [6] was 100% each time.

In the case of `CC12CCC(=O)C=C1CCC1C3CCC(C(=O)CO)C34COC(C4)[C@@H]12` (stereo not given in full), the Activity amounted to 0.8 in test [1], 1.7 in test [18], 1.8 in test [19] and 3.5 in [5]. Besides, the RBA in [2] was determined as 32%; in [20], 36%. Moreover, the RBA entry in test [16] was “inactive”.

`CC12CCC(=O)C=C1CCC1C3CC[C@@]4(CCC(=O)O4)C34COC(C4)[C@@]12F` (stereo not given in full): the Activity in [21] was determined as 1.95; in test [22], 4.07; in test [1] it was 0.4; in test [23], 3.42; in test [3] it was 2.5; in test [4] it was 3.5. Besides, the Activity was 2.7 in test [25]; 0.75 in test [26]; 1.33 in [8]; 2.13 in [9]; 5.1 in [5]; 2.08 in [11]. The RBA in [2] worked out at 23%; in [24] it was 44%. Further, the RBA result in [14] and in test [16] was “inactive” in each case.

On to `CC12CCC(=O)C=C1CCC1C3CC[C@@]4(CCC(=O)O4)C34COC(C4)[C@@H]12` (stereo not given in full), for which the Activity was 3.8 in test [27]; 7.7 in test [28]; 2.2 in [29]; 1.1 and 0.7 in test [1]; 2.4 in [3]; 8.8 in test [4]. The Activity in test [5] stood at 3.8. For the same molecule, the values for the RBA in test [2] and in test [6] were 1.1% and 1.8%, respectively.

The record behind these values is ChEMBL document CHEMBL1122971, “Aldosterone antagonists. 1. Synthesis and biological activities of 11 beta,18-epoxypregnane derivatives” (J Med Chem, 1985).
